Here are results for nine molecules from ChEMBL document CHEMBL1140468, “Design, synthesis and biological evaluation of substituted dioxodibenzothiazepines and dibenzocycloheptanes as farnesyltransferase inhibitors” (Bioorg Med Chem Lett, 2007).

Assay [1] addresses Protein farnesyltransferase (Homo sapiens, UniProt P49354+P49356). The assay is described as follows: Inhibition of FTase by fluorescence spectrometry technique. The assay is classed as protein-complex assay.
Assay [2] has as its system DU-145. The assay is described as follows: Antiproliferative activity against DU145 cells by colorimetric MTT assay at 100 uM. As to conditions: Homo sapiens. In kind it is functional. For orientation: Tetrazolium assays rely on reduction of a dye to a coloured formazan, in cell work by metabolically active cells.
The subject of a further assay is PC-3. The assay is described as follows: Antiproliferative activity against PC3 cells by colorimetric MTT assay. In kind it is functional, cell-based. The settings on record: Homo sapiens. An outline of the steps:
(§1)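 Proliferation of the human tumour lines DU145, PC-3 and MCF-7 was read out by colorimetric MTT assay. Values come from at least three independent determinations, with standard deviation below 10%.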

Assay [3] has as its system L1210. The assay is described as follows: Antiproliferative activity against L1210 cells by cell numeration. The settings on record: Mus musculus.
Assay [4] deals with DU-145. As to the kind of experiment: Antiproliferative activity against DU145 cells by colorimetric MTT assay. The assay is classed as functional, cell-based. As to conditions: Homo sapiens. An outline of the steps:
as §1

In a further assay the test system is MCF7. The assay is described as follows: Antiproliferative activity against MCF7 cells by colorimetric MTT assay. In kind it is functional, cell-based. As to conditions: Homo sapiens. The essentials: as §1
Assay [5] concerns L1210. As to the kind of experiment: Antiproliferative activity against L1210 cells by cell numeration at 10 uM. The settings on record: Mus musculus.

SMILES strings stand for the structures.

For `CCCN1c2ccccc2C(N2CCCN(Cc3cncn3Cc3ccc(C#N)cc3)CC2)c2ccccc2S1(=O)=O` (centres undefined), the values for the IC50 (in assay [1]; in the assay with PC-3; in the assay with L1210 [3]) were 0.0465 µM, 34.1 µM and 4 µM, respectively. Besides, in the assay with DU-145 [2], the inhibition (in general, the share of the control response that was lost under treatment) at 100 µM stood at 38%.
Regarding `N#Cc1ccc(Cn2cncc2CN2CCCN(C3c4ccccc4CCc4ccccc43)CC2)cc1`, the IC50 (usually the midpoint of a concentration-inhibition curve) in assay [1] came to 0.285 µM; in the assay on DU-145 [4], 51.3 µM; in the assay on MCF7 it was 41 µM. This molecule also had an inhibition at 10 µM with L1210 [5] of 34%.
As to `CN1c2ccccc2C(N2CCCN(Cc3cncn3Cc3ccc(C#N)cc3)CC2)c2ccccc2S1(=O)=O` (centres undefined), the IC50 in assay [1] worked out at 0.0448 µM; in the assay with DU-145 [4], 59.8 µM; in the assay with PC-3 it was 50 µM; in the assay with MCF7, 48 µM; with L1210 [3], 4.76 µM.
Consider `N#Cc1ccc(Cn2cncc2CN2CCN(C3c4ccccc4CCc4ccccc43)CC2)cc1`, for which the IC50 in assay [1] turned out to be 0.31 µM; with DU-145 [4] it was 9.55 µM; with PC-3, 11.4 µM; with MCF7, 45 µM; with L1210 [3], 4.85 µM.
`N#Cc1ccc(Cn2cncc2CN[C@H](CC(=O)N[C@@H](Cc2ccccc2)C(N)=O)Cc2ccccc2)cc1`: the IC50 in assay [1] was 0.0285 µM; in the assay with DU-145 [4], above 100 µM; with PC-3, above 100 µM; with MCF7, above 100 µM. For the same molecule, the inhibition at 10 µM in the assay on L1210 [5] was 41%.
Turning to `CN1c2ccccc2C(N2CCN(Cc3cncn3Cc3ccc(C#N)cc3)CC2)c2ccccc2S1(=O)=O` (centres undefined), the half-maximal inhibitory concentration (IC50) came to 0.045 µM in assay [1]; 100 µM with DU-145 [4]; 69.4 µM with PC-3; 76 µM with MCF7; 3.9 µM in the assay with L1210 [3].
As for `CCCCN1c2ccccc2C(N2CCCN(Cc3cncn3Cc3ccc(C#N)cc3)CC2)c2ccccc2S1(=O)=O` (centres undefined), the IC50 in assay [1] amounted to 0.043 µM; in the assay on DU-145 [4], 100 µM; with MCF7, 66 µM; with L1210 [3], 3 µM.
As for `N#Cc1ccc(Cn2cncc2CN2CCCN(C3c4ccccc4N(CCCN4CCOCC4)S(=O)(=O)c4ccccc43)CC2)cc1` (centres undefined), the IC50 in assay [1] amounted to 0.0173 µM; in the assay with DU-145 [4], 47.4 µM; in the assay on PC-3 it was 27.3 µM; with MCF7, 33 µM; in the assay with L1210 [3] it was 4.57 µM.
For the molecule `COC(=O)[C@H](Cc1ccccc1)N(C(=O)c1ccccc1)C1CCN(Cc2cncn2Cc2ccc(C#N)cc2)CC1`, the IC50 in assay [1] was determined as 0.022 µM; in the assay with L1210 [3], 4.95 µM.
